Published values gathered from unrelated publications.
Protocols differ between the studies behind these lines.
Target: Casein kinase I isoform delta (CSNK1D, Homo sapiens, UniProt P48730)
Residues used in one study (P48730 1-294): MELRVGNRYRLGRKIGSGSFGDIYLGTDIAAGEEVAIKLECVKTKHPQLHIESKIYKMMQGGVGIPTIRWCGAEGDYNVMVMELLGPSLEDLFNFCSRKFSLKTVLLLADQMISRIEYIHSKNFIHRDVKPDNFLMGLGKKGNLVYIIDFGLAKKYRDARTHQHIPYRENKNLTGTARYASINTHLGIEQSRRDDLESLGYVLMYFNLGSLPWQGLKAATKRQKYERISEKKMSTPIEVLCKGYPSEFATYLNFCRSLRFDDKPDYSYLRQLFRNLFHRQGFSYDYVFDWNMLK

CO[C@@H]1[C@H](N(C)C(=O)c2ccccc2)C[C@H]2O[C@]1(C)n1c3ccccc3c3c4c(c5c6ccccc6n2c5c31)C(=O)NC4
inhibition (enzyme activity, inhibitor; 1 µM): 0%

COc1ccc2oc(-c3ccc4nc(N)oc4c3)c/c(=N\c3ccccc3NC(=O)CCN)c2c1
remaining binding (binding; 1 µM): 119%

N#Cc1ccc(NC(=O)Nc2ccccc2)cc1
remaining binding (cell-free assay, competition with immobilised ligand; 25 µM): 100%

CCCCC(=O)Nc1ccc(-c2ccc3ncn(CCC)c(=O)c3c2)cn1
remaining binding (binding, competition with immobilised ligand; 0.5 µM): 87%

c1cc(-c2cnn3cc(-c4ccc(OCCN5CCCCC5)cc4)cnc23)ccn1
kon (binding, SPR): 809000 M⁻¹ s⁻¹

Cc1ccc(NC(=O)c2ccnc(C(F)(F)F)c2)cc1-c1cc(OCCO)nc(N2CCOCC2)c1
remaining binding (binding; 1 µM): 99%

c1cc(Nc2cc(C3CC3)n[nH]2)nc(Nc2ccc3nc[nH]c3c2)n1
kon (binding, SPR): 335000 M⁻¹ s⁻¹

C#Cc1cnc(Nc2ccnc(CO)c2)nc1Nc1ccccc1S(C)(=O)=NC#N (stereo not drawn)
remaining signal (cell-free assay; 1 µM): 100%

C=CC(=O)N1CCC([C@@H]2CCNc3c(C(N)=O)c(-c4ccc(Oc5ccccc5)cc4)nn32)CC1
inhibition (enzyme activity, inhibitor; 1 µM): 8%

COc1ccc2[nH]c3c4[nH]c5ccc(OC)cc5c4c4c(c3c2c1)C(=O)NC4=O
remaining binding (binding; 1 µM): 94%

CC(C)S(=O)(=O)c1ccc2nccc(Nc3ccc4sc(C5CCCC5)nc4c3)c2c1
activity vs control (enzyme activity, inhibitor; 1 µM): 105%

C1=C/COCc2cc(ccc2OCCN2CCCC2)Nc2nccc(n2)-c2cccc(c2)COC/1
remaining binding (binding; 0.1 µM): 100%
